Compound activity from PubChem.
In the library only some 2.5% were active in any assay of this set; here they are far more common.
NTR1 agonist: activates human neurotensin receptor 1. P30989. NTR1-U2OS beta-arrestin-GFP spot imaging, agonist mode. activation, % at 20 µM. actives 0.17% (n = 330,000). AID 493036;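 active = activation at or above 40% of the spot to cytoplasm intensity ratio, with at least 20 cells analyzed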;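 also: 0% = DMSO without peptide and 100% = 100 nM NTR1 peptide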
MC4R antagonist: blocks human MC4R cAMP signaling. P32245. MC4R-expressing cells, MTII-stimulated cAMP, LANCE TR-FRET. inhibition, % at 6.5 µM. actives 0.48% (n = 360,000). AID 540295;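 active = inhibition above its plate's cutoff, the mean of tested wells on that plate plus 3 SD, cut at about 29% in these data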;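 also: 0% = Melanotan II alone and 100% = Melanotan II plus saturating MCL0020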
Target sequence (P32245 whole entry, looked up): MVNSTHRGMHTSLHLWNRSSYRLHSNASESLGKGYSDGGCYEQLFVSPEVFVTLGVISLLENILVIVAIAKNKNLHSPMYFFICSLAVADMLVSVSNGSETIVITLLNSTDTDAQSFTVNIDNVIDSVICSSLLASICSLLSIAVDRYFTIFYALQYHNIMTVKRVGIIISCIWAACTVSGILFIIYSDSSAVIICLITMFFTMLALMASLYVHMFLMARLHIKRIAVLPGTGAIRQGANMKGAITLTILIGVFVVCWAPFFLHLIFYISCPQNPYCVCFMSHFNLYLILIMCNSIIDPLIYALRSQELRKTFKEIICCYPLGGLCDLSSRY
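system = U2OS cells with stable human MC4R expression | also added = Melanotan II challenge after compound preincubation | dosing = one concentration, 6.5 µM nominal | incubation = compound 30 min, challenge 1 h, detection 1 h | measured by = TR-FRET with Eu-cAMP and labeled anti-cAMP, 671 nm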
MC4R ag barr: activates human MC4R beta-arrestin recruitment; P32245; U2OS MC4R beta-arrestin complementation, luminescence; percent of melanotan II response, DMSO zero; activation, % at 8.9 µM; actives 0.98% (n = 360,000);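 active = activation above a per-plate cutoff, the mean activation of sample wells on that plate plus 3 SD, cut at about 8% in these data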
PG9 binder: small molecules binding HIV-1 gp120 antibody PG9. TR-FRET gp120-PG9 antibody binding. inhibition, % at 6.7 µM. actives 0.43% (n = 360,000); in the data active = inhibition above about 8.5%
NR1D1 modulator: modulators of human Rev-erb alpha DNA binding; actives 0.79% (n = 370,000); AID 1259318; activity, % at 10 µM; P20393; Rev-erbα–FITC-DNA binding, fluorescence polarization, 90 min;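 active = activity above about 14%, limit read from the data; passing the limit was not always enough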;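 also: 0% = DMSO wells with 35 nM protein and 100% = DMSO wells with 750 nM protein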
cAMP nonselect: nonselective cAMP signaling inhibitor, MC4R antagonist counter-screen; shares compounds with MC4R antagonist; parental U2OS, forskolin cAMP, LANCE TR-FRET; inhibition, % at 6.5 µM; actives 26% (n = 1,600);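 active = mean inhibition over triplicates above the low-control well mean plus 3 SD, set per campaign, cut at about 13% in these data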;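 also: signal is single emission at 671 nm which falls as cellular cAMP rises; 0% = forskolin-stimulated wells and 100% = buffer without forskolin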
MC4R cAMP antag: human MC4R cAMP antagonism confirmation; shares compounds with MC4R antagonist; MC4R-expressing cells, MTII-stimulated cAMP, TR-FRET; inhibition, % at 6.5 µM; actives 27% (n = 1,600); AID 602195; in the data active = inhibition above about 29%;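 also: 0% = agonist stimulated wells alone and 100% = agonist stimulated wells plus saturating reference antagonist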
* = called active by the depositor.

Results for O=C(Nc1ccccc1-c1ccccc1)c1ccc(Cl)c([N+](=O)[O-])c1 ?
NTR1 agonist: 9.4; MC4R antagonist: 55.7*; MC4R ag barr: 0.0; PG9 binder: -2.8; NR1D1 modulator: 2.5; cAMP nonselect: 30.9*; MC4R cAMP antag: 74.3*

How did O=C(Nc1ccccc1N1CCCCC1)c1ccc(Cl)c([N+](=O)[O-])c1 do in these assays?
NTR1 agonist: 9.9; MC4R antagonist: 41.1*; MC4R ag barr: 1.4; PG9 binder: -1.9; NR1D1 modulator: 5.4; cAMP nonselect: 3.4; MC4R cAMP antag: 51.3*

What do the screens show for `CCC(=O)Nc1ccc(C(=O)Cn2ncc(Cl)c(Cl)c2=O)cc1`?
NTR1 agonist: 10.0; MC4R antagonist: 28.9*; MC4R ag barr: 1.2; PG9 binder: -1.1; NR1D1 modulator: -16.2; cAMP nonselect: 21.8*; MC4R cAMP antag: 26.4

How did C=C(C)C1CC=C(C)/C(=N/NC(=O)COc2ccccc2Cl)C1 (stereo unspecified) do in these assays?
NTR1 agonist: 15.2; MC4R antagonist: 33.5*; MC4R ag barr: -0.7; PG9 binder: 0.2; NR1D1 modulator: -0.3; cAMP nonselect: -2.5; MC4R cAMP antag: -9.2

How did CN(C)C(=O)COC(=O)[C@H](Cc1ccccc1)NC(=O)c1ccco1 do in these assays?
NTR1 agonist: 1.8; MC4R antagonist: 28.7*; MC4R ag barr: -0.8; PG9 binder: 3.7; NR1D1 modulator: 6.9; cAMP nonselect: 13.8*; MC4R cAMP antag: 27.0

What do the screens show for `CC(=O)Nc1ccc2nc(NC(=O)C(Cl)(Cl)Cl)sc2c1`?
NTR1 agonist: 0.3; MC4R antagonist: 29.1*; MC4R ag barr: 0.1; PG9 binder: 1.0; NR1D1 modulator: 0.8; cAMP nonselect: -3.9; MC4R cAMP antag: -18.5

Results for O=C(NC1CCCCN(Cc2cccc(Cl)c2)C1=O)c1cccc([N+](=O)[O-])c1 (stereo unspecified) ?
NR1D1 modulator: 1.1

How did CCOc1ccc(CCNC(=O)CCS(=O)(=O)c2ccc(C)cc2)cc1OCC do in these assays?
NTR1 agonist: -1.5; MC4R antagonist: -1.6; MC4R ag barr: -0.9; PG9 binder: -0.4; NR1D1 modulator: 0.8

What do the screens show for `COc1ccccc1C(=O)NC(=S)N1CCc2ccccc21`?
NTR1 agonist: -0.8; MC4R antagonist: 29.9*; MC4R ag barr: 0.3; PG9 binder: 0.0; NR1D1 modulator: -3.8; cAMP nonselect: -6.0; MC4R cAMP antag: -3.5

What do the screens show for `CC(C)CN1C(=O)C[C@@]2(C(=O)N(C)c3ccc(NS(=O)(=O)C4CCCCC4)cc32)C1c1ccccc1` (stereo partly specified)?
NR1D1 modulator: 6.5

Results for Cc1cc2c(c(=O)o1)C(c1cccs1)C(C#N)=C(N)O2 (stereo unspecified) ?
NTR1 agonist: 1.1; MC4R antagonist: 18.7; MC4R ag barr: -0.2; PG9 binder: -3.2; NR1D1 modulator: -0.7

What do the screens show for `O=C(COC(=O)[C@H](Cc1ccccc1)NC(=O)c1ccco1)NCc1ccccc1`?
NTR1 agonist: -0.2; MC4R antagonist: 29.3*; MC4R ag barr: -1.8; PG9 binder: -1.4; NR1D1 modulator: -2.3; cAMP nonselect: 6.8; MC4R cAMP antag: 13.8

What do the screens show for `CC(C)(C)OC(=O)N1C[C@@]23C[C@H](c4cccc(F)c4)[C@@H](C[C@@H]2S1(=O)=O)O3`?
PG9 binder: -1.2; NR1D1 modulator: -3.1

How did Cc1ccc(-n2nc3ccc(NC(=S)NC(=O)/C=C/c4ccco4)cc3n2)cc1 do in these assays?
NTR1 agonist: 7.0; MC4R antagonist: 41.2*; MC4R ag barr: 2.5; PG9 binder: 8.3; NR1D1 modulator: -10.0; cAMP nonselect: 4.7; MC4R cAMP antag: 25.7

How did CCOc1ncccc1C(=O)Nc1nc(C(C)(C)C)cs1 do in these assays?
NTR1 agonist: 5.0; MC4R antagonist: 34.0*; MC4R ag barr: 8.7*; PG9 binder: -1.6; NR1D1 modulator: 6.8; cAMP nonselect: 1.3; MC4R cAMP antag: -1.7

What do the screens show for `COCCN1CCN(Cc2nc(Cc3ccc(OC)c(OC)c3)no2)CC1`?
NTR1 agonist: 0.5; MC4R antagonist: 11.8; MC4R ag barr: -1.2; PG9 binder: -0.5; NR1D1 modulator: -6.3

How did COCC(=O)N[C@@H]1C[C@@H]2O[C@H](CO)CC[C@@H]2O[C@@H]1CCc1ccc(-c2ccccc2)cc1 do in these assays?
NR1D1 modulator: -1.1

What do the screens show for `CN1C(=O)CC(C(=O)Nc2ccccc2F)SC1=Nc1ccc2c(c1)OCO2` (stereo unspecified)?
NTR1 agonist: -0.4; MC4R antagonist: 32.5*; MC4R ag barr: 1.4; PG9 binder: -1.3; NR1D1 modulator: 0.5; cAMP nonselect: 2.2; MC4R cAMP antag: -0.9

What do the screens show for `COc1ccc(-c2nnc(SCc3c(F)cccc3F)n2N)cc1`?
NR1D1 modulator: -3.8

What do the screens show for `CC(=O)c1ccc(-n2c(CCC(=O)O)ccc2-c2ccc(C)cc2)cc1`?
NTR1 agonist: 0.7; MC4R antagonist: 30.2*; MC4R ag barr: -0.8; cAMP nonselect: 1.3; MC4R cAMP antag: 15.5

How did COc1ccc(-n2c(Cc3cccs3)nnc2SCC(=O)Nc2cccc3ccccc23)cc1 do in these assays?
NR1D1 modulator: -1.0

Results for COC(=O)c1ccccc1NC(=O)N1CCN(S(C)(=O)=O)CC1 ?
NTR1 agonist: -0.9; MC4R antagonist: 30.9*; MC4R ag barr: 0.4; PG9 binder: 0.1; NR1D1 modulator: 2.8; cAMP nonselect: -0.1; MC4R cAMP antag: 4.8

What do the screens show for `COc1cc(NC(=O)c2ccccc2)c(C)cc1NC(=O)CSc1nnc(-c2cnccn2)n1-c1ccc(C)cc1`?
NR1D1 modulator: -4.7

What do the screens show for `C/C(=N\NS(=O)(=O)c1ccc(C)cc1)c1cc2ccccc2oc1=O`?
NTR1 agonist: -0.4; MC4R antagonist: 29.6*; MC4R ag barr: 3.3; PG9 binder: -0.6; NR1D1 modulator: -1.6; cAMP nonselect: 4.3; MC4R cAMP antag: 11.1

What do the screens show for `COc1ccc2nc(N/C(N)=N/C(=S)Nc3c(C)cccc3C)nc(C)c2c1`?
NTR1 agonist: 3.4; MC4R antagonist: 16.6; MC4R ag barr: 3.0; PG9 binder: 2.1; NR1D1 modulator: 20.6

What do the screens show for `Cc1ccc(CNC(=O)COC(=O)Cn2nc(C)c([N+](=O)[O-])c2C)cc1`?
NTR1 agonist: -0.8; MC4R antagonist: 45.7*; MC4R ag barr: -1.2; PG9 binder: 0.3; NR1D1 modulator: 0.9; cAMP nonselect: 11.3; MC4R cAMP antag: 31.1*

How did O=C(Nc1ccccc1)N1CCc2c([nH]c3ccccc23)C1C(F)(F)F (stereo unspecified) do in these assays?
NTR1 agonist: 1.2; MC4R antagonist: 35.0*; MC4R ag barr: 0.7; PG9 binder: 1.0; NR1D1 modulator: -1.9; cAMP nonselect: -3.2; MC4R cAMP antag: -2.6
